From ChEMBL document CHEMBL5038600, “Discovery of M-1121 as an Orally Active Covalent Inhibitor of Menin-MLL Interaction Capable of Achieving Complete and Long-Lasting Tumor Regression” (J Med Chem, 2021) come the findings set out here.

The test system of one data set is MV4-11. Kind of data set: Anti-proliferative activity against human MV4-11 cells harboring MLL/AF4 fusion protein assessed as cell growth inhibition measured after 4 days by Cell Titre Glo Luminescent Cell viability assay. In kind it is functional, cell-based. To be noted: MV4-11, 96 h.
Another data set deals with MOLM-13. Kind of data set: Anti-proliferative activity against human MOLM-13 cells harboring MLL/AF9 fusion protein assessed as cell growth inhibition measured after 4 days by Cell Titre Glo Luminescent Cell viability assay. In kind it is functional, cell-based. The note with it: MOLM-13, 96 h.
The target in data set [1] is T1, Menin (Homo sapiens) (UniProt O00255).
T1 sequence (whole entry): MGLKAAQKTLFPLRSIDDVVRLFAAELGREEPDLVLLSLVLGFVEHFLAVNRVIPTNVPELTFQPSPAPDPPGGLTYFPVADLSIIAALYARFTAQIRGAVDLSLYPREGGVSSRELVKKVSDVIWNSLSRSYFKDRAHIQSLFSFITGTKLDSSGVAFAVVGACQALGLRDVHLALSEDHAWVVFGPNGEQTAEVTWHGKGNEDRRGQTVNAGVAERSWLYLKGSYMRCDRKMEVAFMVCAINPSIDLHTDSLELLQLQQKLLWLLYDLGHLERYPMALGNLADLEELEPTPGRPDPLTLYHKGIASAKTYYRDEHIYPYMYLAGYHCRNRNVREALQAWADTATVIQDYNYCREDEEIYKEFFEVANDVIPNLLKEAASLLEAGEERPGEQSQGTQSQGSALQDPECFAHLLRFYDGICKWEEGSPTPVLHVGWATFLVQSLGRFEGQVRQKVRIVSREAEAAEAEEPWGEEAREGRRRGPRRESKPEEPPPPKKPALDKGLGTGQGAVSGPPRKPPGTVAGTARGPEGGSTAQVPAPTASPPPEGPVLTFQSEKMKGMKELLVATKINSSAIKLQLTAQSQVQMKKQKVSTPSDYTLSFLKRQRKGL
Kind of data set: Binding affinity to recombinant human menin protein assessed as covalent complex formation incubated for 10 mins by LC/MS analysis. Also noted: concentration or dose not given beside the values.

For data set [2], the target named is T1, Menin (Homo sapiens). Kind of data set: Binding affinity to recombinant human menin protein assessed as covalent complex formation incubated for 30 mins by LC/MS analysis. Also noted: concentration or dose not given beside the values.
Data set [3] has as its target T1, Menin (Homo sapiens). Kind of data set: Binding affinity to recombinant human menin protein assessed as covalent complex formation measured after overnight incubation by LC/MS analysis. Also noted: concentration or dose not given beside the values.
Data set [4] addresses T1, Menin (Homo sapiens). Kind of data set: Binding affinity to recombinant human menin protein assessed as covalent complex formation incubated for 1 hrs by LC/MS analysis. Also on record: concentration or dose not given beside the values. Put shortly:
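Menin (25 mg/mL in 25 mM Tris pH 8.0, 150 mM NaCl, 5 mM DTT) incubated with compound at a 1:1.2 protein:compound molar ratio for 1 h or overnight at 4 °C. Diluted to 1 mg/mL, then reverse-phase C4 LC with a 5–100% MeCN/0.2% formic acid gradient and Q-TOF mass spectrometry to detect the covalent adduct.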

For another data set, the target named is T2, Menin (Homo sapiens, UniProt O00255).
T2 sequence (O00255 whole entry): T1 sequence (whole entry)
Kind of data set: Binding affinity to menin (unknown origin) incubated for 1 hr by fluorescence polarization-based competitive binding assay. Background: In fluorescence polarisation assays a small probe gives low polarisation when free and higher when bound to something large.

The nature of data set [5]: Plasma concentration in mouse at 25 mg/kg, po measured after 1 hr. The class given is ADME, organism-based. Put shortly: (§1)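 Mice given a single oral dose of 25 mg/kg; plasma concentrations sampled at 1, 3 and 6 h post-dose.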
Data set [6] in a line: Plasma concentration in mouse at 25 mg/kg, po measured after 6 hrs. The class given is ADME, organism-based. Put shortly: as §1
Data set [7] is described as follows: Plasma concentration in mouse at 25 mg/kg, po measured after 3 hrs. The class given is ADME, organism-based. The method, boiled down: as §1

Some results are limits rather than exact numbers.

A word on the IC50: it is the concentration that gives 50% inhibition.

Regarding `COC(=O)N[C@H]1CCC[C@@H]1[C@](CN1CCC1)(c1cccc(F)c1)C1CCN(CC2(C(=O)OC)CN(c3ccc(S(=O)(=O)C4CC4)cc3)C2)CC1`, the IC50 in the data set with MV4-11 is over 1 µM; in the data set with MOLM-13, over 10 µM.
In the case of `C=CC(=O)N1CCC[C@H](S(=O)(=O)c2ccc(N3CC(CN4CCC([C@@](CN5CCC5)(c5cccc(F)c5)[C@H]5CCC[C@@H]5NC(=O)OC)CC4)(OC)C3)cc2)C1`, the Activity at Menin (Homo sapiens) [1] amounted to 8.8%; on Menin (Homo sapiens) [2] it was 27.9%; on Menin (Homo sapiens) [3], 93.1%; at Menin (Homo sapiens) [4] it was 37.4%. The results for the concentration for half-maximal inhibition (IC50) in the data set on MV4-11, with MOLM-13 and on Menin were 0.077 µM, 0.196 µM and 0.003 µM, respectively.
The compound `COC(=O)N[C@H]1CCC[C@@H]1[C@](CN1CCC1)(c1cccc(F)c1)C1CCN(CC2CN(c3ccc(S(=O)(=O)C4CC4)cc3)C2)CC1` gave a concentration at 1 h in [5] of 624 ng/mL. Besides, in [6], the concentration at 6 h was 928 ng/mL. Besides, the concentration at 3 h in data set [7] was 735 ng/mL.
`C=CC(=O)N1C[C@H]2C[C@@H]1CN2S(=O)(=O)c1ccc(N2CC(CN3CCC([C@@](CN4CCC4)(c4cccc(F)c4)[C@H]4CCC[C@@H]4NC(=O)OC)CC3)(OC)C2)cc1`: the Activity on Menin (Homo sapiens) [1] was determined as 0%; on Menin (Homo sapiens) [2], 0%; at Menin (Homo sapiens) [3] it was 45.1%; on Menin (Homo sapiens) [4], 0%. Moreover, the concentration for half-maximal inhibition (IC50) was 0.436 µM with MV4-11 and 0.504 µM with MOLM-13.
As for `COC(=O)N[C@H]1CCC[C@@H]1[C@](CN1CCC1)(c1cccc(F)c1)C1CCN(CC2(OC)CN(c3ccc(S(=O)(=O)C4CN(C(=O)/C=C/CN(C)C)C4)cc3)C2)CC1`, the Activity worked out at 36.9% at Menin (Homo sapiens) [1], 83.4% at Menin (Homo sapiens) [2], 90.9% on Menin (Homo sapiens) [3] and 85.4% at Menin (Homo sapiens) [4]. The values for the IC50 with MV4-11, in the data set with MOLM-13 and at Menin were 0.0023 µM, 0.0497 µM and 0.0027 µM, respectively.
Consider `C=CC(=O)N1CCC[C@@H](S(=O)(=O)c2ccc(N3CC(CN4CCC([C@@](CN5CCC5)(c5cccc(F)c5)[C@H]5CCC[C@@H]5NC(=O)OC)CC4)(OC)C3)cc2)C1`, for which the Activity on Menin (Homo sapiens) [1] came to 9.8%; at Menin (Homo sapiens) [2], 22.6%; at Menin (Homo sapiens) [3], 90%; at Menin (Homo sapiens) [4], 40.5%. Moreover, the IC50 in the data set on MV4-11 amounted to 0.074 µM; in the data set on MOLM-13, 0.188 µM; at Menin it was 0.0037 µM.
As to `COC(=O)N[C@H]1CCC[C@@H]1[C@](CN)(c1cccc(F)c1)C1CCN(CC2CN(c3ccc(S(=O)(=O)C4CC4)cc3)C2)CC1`, the results for the 50% inhibitory concentration (IC50) in the data set on MV4-11 and with MOLM-13 were 0.192 µM and 0.553 µM, respectively.
In the case of `C=CC(=O)N1CC(S(=O)(=O)c2ccc(N3CC(CN4CCC([C@@](CN5CCC5)(c5cccc(F)c5)[C@H]5CCC[C@@H]5NC(=O)OC)CC4)(OC)C3)cc2)C1`, the Activity on Menin (Homo sapiens) [1] came out at 24.1%; at Menin (Homo sapiens) [2] it was 40.9%; at Menin (Homo sapiens) [3] it was 81.5%; on Menin (Homo sapiens) [4], 59.4%. Further, the IC50 was 0.112 µM with MV4-11 and 0.402 µM in the data set with MOLM-13.
The compound `COC(=O)N[C@H]1CCC[C@@H]1[C@](CN1CCC1)(c1cccc(F)c1)C1CCN(CC2(OC)CN(c3ccc(S(=O)(=O)C4CC4)cc3)C2)CC1` displayed a concentration at 1 h in [5] of 8260 ng/mL. The concentration at 6 h in data set [6] turned out to be 2200 ng/mL. Moreover, the concentration at 3 h in [7] was 5750 ng/mL.
With `C=CC(=O)N1CCC(S(=O)(=O)c2ccc(N3CC(CN4CCC([C@@](CN5CCC5)(c5cccc(F)c5)[C@H]5CCC[C@@H]5NC(=O)OC)CC4)(OC)C3)cc2)CC1`, the Activity at Menin (Homo sapiens) [1] turned out to be 0%; on Menin (Homo sapiens) [2] it was 0%; on Menin (Homo sapiens) [3] it was 27%; at Menin (Homo sapiens) [4], 0%. For the same compound, the IC50 with MV4-11 worked out at 0.156 µM; with MOLM-13, 0.594 µM; on Menin it was 0.0038 µM.
